Results on 37 sequences are retold here after the array DNA melting data of Ke et al. (doi:10.1101/2024.01.08.574731).

Data set [1] in a line: folding enthalpy; higher = less favourable; fluorescence melt of hairpins on a sequencing array, two-state fit. To be noted: sodium 0.088 M. In a few lines: (§1)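 Library hairpins on a sequenced MiSeq flow cell carried annealed Cy3 and quencher oligos, and their Cy3 fluorescence was imaged in 50 mM Na-HEPES pH 8.0 with 25 mM NaCl, in 2.5 °C steps up to 60 °C. Signals were normalised to Cy3 before quenching and to control constructs. Melting temperature and folding enthalpy were obtained from bootstrapped two-state fits, combined by inverse-variance weighting across four replicates, and the fitted temperatures were then raised by 9.35 °C to match UV melts.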

The nature of data set [2]: melting temperature; fluorescence melt of hairpins on a sequencing array, two-state fit, raised by 9.35 °C to match UV melts. To be noted: sodium 0.088 M. In a few lines: as §1

Turning to GTTATCCGAAAGGAAAAC (((.(((....))).))), the folding enthalpy in data set [1] was -25.2 kcal/mol. Further, in data set [2], the Tm was 40.8 °C.

For GTCAGCGAAAGCTAAGAC ((((((....)))..))), the folding enthalpy in data set [1] is -16.7 kcal/mol. The Tm in data set [2] came to 41.5 °C.

Regarding GCCCTCCGAAAGGATGGC (((.(((....))).))), the folding enthalpy in data set [1] was -37.5 kcal/mol. Moreover, in data set [2], the Tm amounted to 55 °C.

In the case of GGCTACGAAAGTAAGCC ((((((....))).))), the folding enthalpy in data set [1] was -36.3 kcal/mol. In addition, the Tm in data set [2] stood at 58.4 °C.

GATCACCATAGTGATC ((((((....)))))): the folding enthalpy in data set [1] was -42.2 kcal/mol. The Tm in data set [2] was determined as 58.5 °C.

In the case of GATCCACGTATGGATC ((((((....)))))), the folding enthalpy in data set [1] is -31.8 kcal/mol. The Tm in data set [2] amounted to 51.6 °C.

With GCTGCTGGAAACAGCGGC ((.((((....)))).)), in data set [1], the folding enthalpy was -45.2 kcal/mol. In addition, the Tm in data set [2] was 65.8 °C.

For the sequence GGGTCAGGAAACCAACCC ((((..(....)..)))), the folding enthalpy in data set [1] was -15.7 kcal/mol. For the same sequence, in data set [2], the Tm stood at 33 °C.

Take GCACAGGGAAACTTGTGC (((((.(....).))))): in data set [1], the folding enthalpy was -34.7 kcal/mol. Moreover, the Tm in data set [2] came out at 52.1 °C.

Regarding GGCCCCCGAAAGGGCGCC (((.(((....))).))), in data set [1], the folding enthalpy was -24.8 kcal/mol. The Tm in data set [2] was determined as 58.3 °C.

In the case of GATTGCGAAAGCACGATC ((((((....)))..))), the folding enthalpy in data set [1] was -7.93 kcal/mol. Further, in data set [2], the Tm is 28.7 °C.

With GATCCCGGCGGGGATC ((((((....)))))), the folding enthalpy in data set [1] is -47.7 kcal/mol. Also, the Tm in data set [2] came to 61.3 °C.

For GCTGCCGAAAGGCCCAGC ((((((....)))..))), the folding enthalpy in data set [1] is -12.2 kcal/mol. Further, the Tm in data set [2] came out at 35.8 °C.

Turning to GACATTGGAAACAATGTC (((((((....))))))), the folding enthalpy in data set [1] is -44.1 kcal/mol. In data set [2], the Tm was 56.6 °C.

Turning to GATCGATTGTCGATC ((((((...)))))), the folding enthalpy in data set [1] was -35.5 kcal/mol. Besides, the Tm in data set [2] was found to be 51.3 °C.

Turning to GATCATTAGCATGATC ((((((....)))))), the folding enthalpy in data set [1] is -32.6 kcal/mol. The Tm in data set [2] came out at 44.2 °C.

With GATGGCGAAAGCCTGATC ((((((....)))..))), in data set [1], the folding enthalpy is -11 kcal/mol. In addition, the Tm in data set [2] was found to be 33.6 °C.

Turning to GAGACCGAAAGGTCCCTC ((((((....)))..))), in data set [1], the folding enthalpy was -11.1 kcal/mol. Also, the Tm in data set [2] came out at 44.6 °C.

Take GAAAGCGGAAACGTTTTC ((((.((....)).)))): in data set [1], the folding enthalpy was -30.5 kcal/mol. The Tm in data set [2] worked out at 42.4 °C.

As for GCGTTGTCACGC ((((....)))), the folding enthalpy in data set [1] is -22.4 kcal/mol. Further, the Tm in data set [2] worked out at 52.2 °C.

GTAATACGAAAGTAGTAC (((.(((....))).))): the folding enthalpy in data set [1] is -34.5 kcal/mol. Further, in data set [2], the Tm came to 42.5 °C.

For the sequence GTCGAACGAAAGTTGGAC (((.(((....))).))), the folding enthalpy in data set [1] is -46.4 kcal/mol. Moreover, in data set [2], the Tm came out at 50.6 °C.

As to GCCTAGCGAAAGCAGGGC (((..((....))..))), the folding enthalpy in data set [1] was -24 kcal/mol. Besides, in data set [2], the Tm came to 62.4 °C.

On to GCAGAGCGAAAGCTTCGC ((..(((....)))..)), for which the folding enthalpy in data set [1] is -17.2 kcal/mol. Moreover, the Tm in data set [2] worked out at 44.8 °C.

Consider GAGGCTGGAAACAACCTC ((((.((....)).)))), for which the folding enthalpy in data set [1] is -29.2 kcal/mol. Also, the Tm in data set [2] came to 41.8 °C.

For GGCATCACGAAAGTGGCC (((..(((....)))))), the folding enthalpy in data set [1] is -21.9 kcal/mol. Besides, in data set [2], the Tm stood at 48.2 °C.

As to GTTCTCGAAAGAGACAAC ((((((....)))..))), in data set [1], the folding enthalpy is -11.6 kcal/mol. The Tm in data set [2] turned out to be 30.6 °C.

For GATCTGGAGCAGATC ((((((...)))))), the folding enthalpy in data set [1] is -28.1 kcal/mol. For the same sequence, the Tm in data set [2] stood at 45.4 °C.

GAGTGGCGAAAGCCTCTC (((.(((....))).))): in data set [1], the folding enthalpy was -24.2 kcal/mol. Besides, the Tm in data set [2] amounted to 53.6 °C.

For the sequence GCGTAGCGAAAGCCACGC ((((.((....)).)))), in data set [1], the folding enthalpy was -18.7 kcal/mol. Further, the Tm in data set [2] turned out to be 60.1 °C.

On to GGTTGAGGAAACTCAACC (((((((....))))))), for which the folding enthalpy in data set [1] is -40.1 kcal/mol. Further, the Tm in data set [2] is 60.7 °C.

For GATCCTATCCAGGATC ((((((....)))))), the folding enthalpy in data set [1] was -33.8 kcal/mol. For the same sequence, the Tm in data set [2] stood at 53 °C.

As to GCTTACCGAAAGGTTAGC (((.(((....))).))), in data set [1], the folding enthalpy was -35 kcal/mol. Further, in data set [2], the Tm worked out at 52.8 °C.

Turning to GTGAAACGAAAGTTGCAC (((.(((....))).))), the folding enthalpy in data set [1] was -31.2 kcal/mol. Also, in data set [2], the Tm was 51.6 °C.

GCCGCGCGAAAGCTCAGC ((.(.((....)).).)): in data set [1], the folding enthalpy was -10.8 kcal/mol. Moreover, the Tm in data set [2] was found to be 35.1 °C.

Turning to GCCTACGAAAGTATTGGC ((((((....)))..))), the folding enthalpy in data set [1] is -20.5 kcal/mol. Besides, the Tm in data set [2] amounted to 43.4 °C.

Regarding GGGAACCCGAAAGGGCCC (((..(((....)))))), in data set [1], the folding enthalpy was -15.4 kcal/mol. Further, in data set [2], the Tm came to 45.9 °C.
